T cell HTS: T cell immune modulators affecting CD8 T cell-vesicle binding; hit rate 0.068% among 330,000; response (vesicle binding), % at 7 µM; 2C CD8+ T cell-vesicle binding, flow cytometry; stronger effect = lower value;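 active = response, share of CD8 T cells binding vesicles, and their 90th percentile fluorescence all below set limits, cut at about 80% in these data, passing the limit was not always enough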;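 note: values below 100% mean blocked vesicle binding to the CD8+ T cells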
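material = purified 2C TCR transgenic mouse naive CD8+ T cells | controls = Unloaded micro-vesicles (low), QL9 vesicles with 0.7% DMSO (high) | detection = cytometric PE anti-B7-1 and Alexa647 anti-CD8 signals after 1% paraformaldehyde fixation | incubation = binding step 1.5 h, 37 °C, antibody labelling 20 min, ice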
VLA-4 inh: inhibition in a human VLA-4 binding assay. VLA-4 expressing cells, ligand binding flow cytometry. hit rate 0.2% among 330,000. AID 2557. inhibition, % (about 7 µM as worked out from the volumes in the protocol); in the data active = inhibition above about 50%
CHT PAM: allosterically activates the human high affinity choline transporter; Q9GZV3; CHT-expressing cells, membrane potential dye, choline EC20; stronger effect = higher value; LV-AA mutant CHT in HEK293 cells; B-score at 10 µM; hit rate 0.49% among 310,000; AID 488977;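 active = initial fluorescence not abnormally high and integrated response B-score, plate-corrected, over 3 SD above library mean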
Target sequence (Q9GZV3 whole entry, looked up): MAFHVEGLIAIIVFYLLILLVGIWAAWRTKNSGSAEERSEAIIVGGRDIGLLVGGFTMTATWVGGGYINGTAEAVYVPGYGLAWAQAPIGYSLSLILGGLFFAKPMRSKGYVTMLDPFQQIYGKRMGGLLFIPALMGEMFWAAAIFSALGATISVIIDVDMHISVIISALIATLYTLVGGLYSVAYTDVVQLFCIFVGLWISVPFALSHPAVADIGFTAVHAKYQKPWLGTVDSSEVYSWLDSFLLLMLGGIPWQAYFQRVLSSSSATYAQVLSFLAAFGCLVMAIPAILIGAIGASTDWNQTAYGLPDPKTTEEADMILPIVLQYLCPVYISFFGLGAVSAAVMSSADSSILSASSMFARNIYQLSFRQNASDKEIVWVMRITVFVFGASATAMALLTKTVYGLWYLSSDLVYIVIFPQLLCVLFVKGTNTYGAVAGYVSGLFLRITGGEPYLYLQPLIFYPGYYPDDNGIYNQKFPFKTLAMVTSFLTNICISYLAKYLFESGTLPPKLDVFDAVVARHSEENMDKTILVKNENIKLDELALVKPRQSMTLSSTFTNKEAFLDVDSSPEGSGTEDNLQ
CHT block: inhibitors of human choline transporter CHT. CHT-expressing cells, membrane potential dye, choline response; stronger effect = lower value. B-score at 10 µM. hit rate 0.86% among 310,000. AID 488975;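 active = B-score over 3 SD under the library average, and starting fluorescence ratio not unusually high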;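 note: choline stimulus applied at its EC90 after an EC20 pre-addition; B-score computed on integrated fluorescence ratio after choline addition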
CHT act confirm: confirmation of human choline transporter (CHT) activators; shares compounds with CHT PAM; CHT-expressing cells, membrane potential dye fluorescence (FDSS); % of choline EC20–EC90 response window; HEK293 expressing CHT LV-AA mutant; choline added at its EC20; activation, % at 10 µM; hit rate 91% among 2,500;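 active = primary screen active, with duplicate mean activation above negative control mean plus 3 SD, cut at about 11% in these data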
HEK293 MP dye: activity in parental HEK293 cells lacking CHT. shares compounds with CHT PAM. membrane potential dye fluorescence (FDSS); measured after EC20 choline addition. ratio readout change at 10 µM, hits read low. hit rate 62% among 2,500. AID 623908;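 active = duplicate-averaged ratio beyond 3 SD from buffer wells, up or down, though filed actives are nearly all decreases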
Hits are given with their value; - = inactive; . = no result shown. An excerpt weighted towards active compounds, which were near 1.5% of everything screened.

SMILES | T cell HTS | VLA-4 inh | CHT PAM | CHT block | CHT act confirm | HEK293 MP dye
Cn1c(-c2ccccc2)cc2ccccc21 | - | - | - | - | . | .
CCCCN(C)CCNC(=O)c1nn(-c2ccc(OC)cc2)c(=O)c2c1c1ccccc1n2C | - | - | - | - | 29 | -31
CCOC(=O)c1c(N=CN(C)C)c2cc([N+](=O)[O-])cnc2n1C | - | - | - | - | 38 | -46
CC(C)(C)c1oc(C(=O)O)cc1CN1CCOCC1 | - | - | - | - | . | .
CCOC(=O)c1oc2ccc(CNCCO)c(Cl)c2c1C | - | - | 8.3 | - | 37 | -29
O=C(N[C@@H]1CCC(=O)N(CC[C@H](Oc2ccccc2)c2ccccc2)CC1)OCc1ccccc1 | - | - | - | - | 25 | -
CCOc1ccc(N(C)S(=O)(=O)c2ccc3[nH]cc(C(=O)NCC(OC)OC)c(=O)c3c2)cc1 | - | - | - | - | 21 | -
CC(=O)c1c(C)nc2ccccc2c1N | - | - | 8.6 | - | 56 | -44
Nc1nc(N2CCN(c3ccccn3)CC2)nc2ccccc12 | - | - | - | - | 26 | -42
CC1CC(C)CN(S(=O)(=O)c2ccc(C(=O)N(c3ccccn3)C3CCCCC3)cc2)C1 (centres undefined) | - | - | - | - | 21 | -
CCOc1cc(NC(=O)c2ccco2)c(OCC)cc1NC(=O)c1ccco1 | - | - | 11 | - | 21 | -
CC1CCC(NC(=O)c2cccc(S(=O)(=O)N3CCN(c4ccccc4)CC3)c2)CC1 (centres undefined) | - | - | - | - | . | .
O=C(O)c1ccc(CNC(=O)C23CC4CC(CC(C4)C2)C3)cc1 | - | - | - | - | . | .
O=C(c1ccc(Cl)c([N+](=O)[O-])c1)N(Cc1ccco1)C1CCS(=O)(=O)C1 (centres undefined) | - | - | - | - | . | .
CCCCCN(C(=O)CCC(=O)OCCOc1cccc(C)c1)c1c(N)n(CCCC)c(=O)[nH]c1=O | - | - | - | - | . | .
CCN(CC)CCNC1=NCCn2c1cc1cc(OC)ccc12 | - | - | 8.2 | - | 60 | -51
COc1ccc(NC(=O)c2ccccc2[N+](=O)[O-])cc1 | - | - | - | - | . | .
COc1ccc(S(=O)(=O)NCC(=O)NCCc2ccc(OC)c(OC)c2)cc1 | - | - | - | - | . | .
COc1ccc(C2CC(=O)C(C=NCCN3CCN(C(=S)Nc4ccccc4)CC3)=C(O)C2)cc1OC (centres undefined) | - | - | - | - | . | .
CCOC(=O)c1cnc2ccc(OCC)cc2c1N(C)Cc1ccccc1 | - | - | 9.6 | - | 41 | -
O=S(=O)(NC1Cc2ccccc2C1)c1ccccc1 | - | - | - | - | . | .
Cc1cc(NCCCN(C)C)n2nc(-c3cccs3)cc2n1 | - | - | 13 | - | 39 | -89
COc1ccc2c(c1)c1ncn(CCN3CCNCC3)c(=O)c1n2C | - | - | - | - | 16 | -20
Oc1ccc2ccccc2c1/C=N/c1nc2c(s1)CCCC2 | - | - | - | - | . | .
Cc1cc(C)c(C#N)c(SCc2cn3ccccc3n2)n1 | - | - | 6.5 | - | 51 | -46
SMILES | T cell HTS | VLA-4 inh | CHT PAM | CHT block | CHT act confirm | HEK293 MP dye
Cc1ccc(C(=O)NC(=S)NNC(=O)COc2ccc([N+](=O)[O-])cc2)cc1 | - | - | - | - | . | .
Cc1nn(-c2ccccc2)c(Cl)c1CN(C(=O)CCl)c1ccc(Cl)cc1 | - | - | - | - | . | .
Cc1cc(C)nc(OC(C(=O)O)C(OCC(C)C)(c2ccccc2)c2ccccc2)n1 (centres undefined) | - | - | - | - | . | .
Cc1ccc(C(=O)NCCCN2CCN(CCCNC(=O)c3ccc(C)cc3)CC2)cc1 | - | - | - | - | . | .
COc1ccc(-n2c(O)cnc2Nc2nc(C)cc(C)n2)cc1OC | - | - | 7.2 | - | 28 | -48
COc1ccc2c(c1)N1CCN=C1N2C | - | - | 8.9 | - | 65 | -65
COc1ccc(C2=Nn3c(nnc3-c3ccccc3)SC2)cc1OC | - | - | - | - | . | .
Cc1ccc(OCc2nc(C#N)c(N3CCN(Cc4ccccc4)CC3)o2)cc1 | - | - | 11 | - | 33 | -
Cc1ccc(OCCN2CCN(c3nc(NCc4ccco4)c4ccccc4n3)CC2)cc1 | - | - | - | - | . | .
O=C1CC(N2CCC(c3nc4ccccc4[nH]3)CC2)C(=O)N1Cc1ccccc1 (centres undefined) | - | - | - | - | . | .
O=C(CSc1nnc(-c2ccccc2Cl)o1)N1CCOCC1 | - | - | - | - | . | .
Cc1ncc([N+](=O)[O-])n1S(=O)(=O)c1cc(Br)ccc1Br | - | - | - | - | . | .
CCN1CCN(CC(=O)c2c(C)n(C)c3ccc(OC)cc23)CC1 | - | - | - | - | 53 | -33
Nc1c(-c2cccc([N+](=O)[O-])c2)nc2ccccn12 | - | - | - | - | 53 | -50
O=C(NCc1cccnc1)c1cccn2c(=O)c3sccc3nc12 | - | - | 7.8 | - | 54 | -53
CC(C)c1ccc(NC(=S)NNC(=O)c2cccs2)cc1 | - | - | - | - | . | .
Cc1ccc(C(=O)NC(C)c2ccc(F)cc2)cc1 (centres undefined) | - | - | - | - | . | .
N#Cc1nc(COc2ccccc2)oc1N1CCN(Cc2ccccc2)CC1 | - | - | 10 | - | 36 | -
COc1ccccc1CNC(=O)C(=O)NCC1CCCN1S(=O)(=O)c1cccs1 (centres undefined) | - | - | - | - | . | .
CSc1nc(SCC(=O)NCc2ccco2)c2c3c(sc2n1)CN(C)CC3 | - | - | - | - | . | .
c1cncc(Nc2nc(-c3ccncc3)cs2)c1 | - | - | 7.5 | - | 46 | -49
CN(C)C(CNC(=O)c1ccc(NS(=O)(=O)c2ccc3[nH]c(=O)[nH]c3c2)cc1)c1ccccc1 (centres undefined) | - | - | - | - | . | .
COc1ccc(CCNC(=O)C2CCN(Cc3nc(-c4cccc(Cl)c4)oc3C)CC2)cc1OC | - | - | - | - | 30 | -36
CCOC(=O)c1c(C)n(S(=O)(=O)c2ccc(C)cc2)c2ccc(O)c(C(=O)O)c12 | - | - | - | - | . | .
O=C(Nc1ccnn1C1CCN(CCCC2CCCC2)CC1)c1ccccc1Cl | - | - | - | - | . | .
SMILES | T cell HTS | VLA-4 inh | CHT PAM | CHT block | CHT act confirm | HEK293 MP dye
CCc1ccc(-n2c(O)cnc2Nc2nc(C)cc(C)n2)cc1 | - | - | - | - | . | .
COc1cc2ccccc2cc1C(=O)OCC(=O)c1c(N)n(C)c(=O)n(C)c1=O | - | - | . | . | . | .
COC(=O)COc1ccc(-c2ccc(F)cc2)cc1C=O | - | - | - | - | . | .
CCN(CC)C(=O)C1CCN(Cc2cn(C)nc2-c2ccc(Oc3ccccc3)cc2)CC1 | - | - | - | - | - | -
O=C(O)c1ccccc1C(=O)NCc1cccnc1 | - | - | - | - | . | .
C=CCn1cc(C(=O)NCCCOCC)c(=O)c2cc(S(=O)(=O)N(CC)CC)ccc21 | - | - | - | - | . | .
CCS(=O)(=O)N1CCC(C(=O)O)CC1 | - | - | - | - | . | .
COc1ccc2c(c1)c1ncn(CCN3CCCC3)c(=O)c1n2C | - | - | 6.5 | - | 45 | -24
Cc1ccc(-c2nnc3ccc(SCC(=O)Nc4cc(C)on4)nn23)cc1 | - | - | - | - | . | .
Cc1nn(-c2ccccc2)c(Cl)c1CN(C(=O)CCl)c1cccc2ccccc12 | - | - | 9 | - | 36 | -

Assay outcomes deposited in PubChem by several laboratories.
